Assay results: ChEMBL document CHEMBL1123566, “Synthesis and cardiac electrophysiological activity of 2- and 3-[(substituted phenyl)alkyl]quinuclidines. Structure-activity relationships” (1987)

Tests used:
Canis familiaris [1] = experiment: Heart rate was determined by intraduodenal administration of two dosages of 10 mg/kg of (high dose) compound in anesthetized dogs. Value was reported for experiment 1; format: functional, Canis lupus familiaris
Outline: (§1)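 Anesthetized dogs; compound given intraduodenally, generally as two doses, the second a cumulative (high) dose. LV functional refractory period and conduction time measured 15, 30 and 45 min after dosing; heart rate and blood pressure measured during nonpacing intervals. Values are % change from control, given per individual animal. Active if FRP or CT prolonged by ≥12%.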

Canis familiaris [2] = organism: Canis familiaris; experiment: In vitro electrophysiological evaluation in canine cardiac Purkinje fibres reported as maximum percent change Vmax concentration range of 0.1-10 uM; Minimal (<IO%increase or a decrease in CT); format: functional; conditions: Canis lupus familiaris; Purkinje fiber
Outline: (§2)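 Canine cardiac Purkinje fibres, intracellular microelectrode recording, paced at a basic cycle length of 1 s. APD95 and Vmax read simultaneously. Compound: 10 mM stock in deionized water, diluted into Tyrode's solution, tested over the stated concentration range. Each fibre used once as its own control. Result is % change from control, given at 10 µM or as the maximum with its concentration. M = <10% decrease or an increase in Vmax.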

Canis familiaris [3] = experiment: Heart rate was determined by intraduodenal administration of two dosages of 10 mg/kg of compound in anesthetized dogs. Value was reported for experiment 2; format: functional, Canis lupus familiaris; outline: as §1
Canis familiaris [4] = experiment: Mean arterial blood pressure was determined by intraduodenal administration of two dosages of 3 mg/kg of (low dose) compound in anesthetized dogs. Value was reported for experiment 1; format: functional, Canis lupus familiaris
Outline: (§3)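 Anesthetized dogs received two intraduodenal doses, the second cumulative (low dose/high dose). Left ventricular FRP and CT were measured 15, 30 and 45 min after dosing. Heart rate and mean blood pressure were taken during nonpacing intervals. Values are percent change from control. The vehicle was 5% dextrose in water/tragacanth. Activity was defined as ≥12% prolongation of FRP or CT.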

Canis familiaris [5] = experiment: Left ventricular refractory period was determined by intraduodenal administration of two dosages of 10 mg/kg of compound in anesthetized dogs. Value was reported for experiment 2; format: functional, Canis lupus familiaris, Cardiac ventricle
Canis familiaris [6] = experiment: Heart rate was determined by intraduodenal administration of two dosages of 3 mg/kg of (low dose) compound in anesthetized dogs. Value was reported for experiment 1; format: functional, Canis lupus familiaris; outline: as §1
Canis familiaris [7] = experiment: Mean arterial blood pressure was determined by intraduodenal administration of two dosages of 10 mg/kg of (high dose) compound in anesthetized dogs. Value was reported for experiment 1; format: functional, Canis lupus familiaris; outline: as §3
Canis familiaris [8] = organism: Canis familiaris; experiment: In vitro electrophysiological evaluation in canine cardiac Purkinje fibres reported as percent change Vmax concentration range of 0.1-30 uM; Minimal (<IO%increase or a decrease in CT); format: functional; conditions: Canis lupus familiaris; Purkinje fiber; outline: as §2
Canis familiaris [9] = organism: Canis familiaris; experiment: In vitro electrophysiological evaluation in canine cardiac ventricular muscle reported as % change for the functional refractory period (FRP) concentration range of 0.1-30 uM; design: species or system Canis lupus familiaris, Muscle tissue
Outline: (§4)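 Canine right ventricle and papillary muscle strips in oxygenated Tyrode's solution, fitted with stimulating and recording electrodes. The extra-stimulus conduction-interval method was adapted for in vitro use. FRP and CT were read from a conduction-interval curve before and after various compound concentrations, and expressed as percent change from control. Compounds were taken from 10 mM deionized-water stock into Tyrode's. Each strip was used once as its own control.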

Canis familiaris [10] = organism: Canis familiaris; experiment: In vitro electrophysiological activity in canine cardiac Purkinje fibres given as maximum % change for action potential duration at 0.1-10 uM concentration; format: functional, Canis lupus familiaris, Purkinje fiber
Outline: (§5)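 Canine cardiac Purkinje fibres, intracellular recording at 1 s basic cycle length, over cumulative concentration ranges. Compound 10 mM stock in deionized water diluted into Tyrode's. Each fibre used once as its own control. Value is the maximum % change from control in APD at 95% repolarization, with the concentration where it occurred; both values given if a biphasic response (>20% reversal) occurred.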

Canis familiaris [11] = organism: Canis familiaris; experiment: In vitro electrophysiological evaluation in canine cardiac ventricular muscle reported as % change for conduction time(CT) at 0.1-30 uM concentration range; Minimal (<IO%increase or a decrease in CT); format: functional, Canis lupus familiaris, Muscle tissue
Canis familiaris [12] = organism: Canis familiaris; experiment: In vitro electrophysiological activity in canine cardiac Purkinje fibres given as maximum % change for action potential duration at 0.1-30 uM concentration; format: functional, Canis lupus familiaris, Purkinje fiber; outline: as §5
Canis familiaris [13] = experiment: Conduction time was determined by intraduodenal administration of two dosages of 3 mg/kg (low dose) of compound in anesthetized dogs. Value was reported for experiment 1; format: functional, Canis lupus familiaris; outline: as §1
Canis familiaris [14] = organism: Canis familiaris; experiment: In vitro electrophysiological evaluation in canine cardiac Purkinje fibres reported as % change for action potential duration at 0.1-30 uM concentration range; format: functional, Canis lupus familiaris, Purkinje fiber; outline: as §2
Canis familiaris [15] = experiment: Conduction time was determined by intraduodenal administration of two dosages of 10 mg/kg of compound in anesthetized dogs. Value was reported for experiment 2; format: functional, Canis lupus familiaris; outline: as §1
Canis familiaris [16] = experiment: Left ventricular refractory period was determined by intraduodenal administration of two dosages of 3 mg/kg of (low dose) compound in anesthetized dogs. Value was reported for experiment 1; format: functional, Canis lupus familiaris, Cardiac ventricle; outline: as §3
Canis familiaris [17] = experiment: Mean arterial blood pressure was determined by intraduodenal administration of two dosages of 10 mg/kg of compound in anesthetized dogs. Value was reported for experiment 2; format: functional, Canis lupus familiaris; outline: as §3
Canis familiaris [18] = organism: Canis familiaris; experiment: In vitro electrophysiological evaluation in canine cardiac Purkinje fibres reported as percent change Vmax concentration range of 0.1-10 uM; Minimal (<IO%increase or a decrease in CT); format: functional; conditions: Canis lupus familiaris; Purkinje fiber; outline: as §2
Canis familiaris [19] = organism: Canis familiaris; experiment: In vitro electrophysiological evaluation in canine cardiac ventricular muscle reported as maximum % change for functional refractory period (FRP) at 0.1-30 uM concentration range; design: species or system Canis lupus familiaris, Muscle tissue; outline: as §4
Canis familiaris [20] = organism: Canis familiaris; experiment: In vitro electrophysiological evaluation in canine cardiac ventricular muscle reported as maximum % change for conduction time(CT) at 0.1-30 uM concentration range; Minimal (<IO%increase or a decrease in CT); format: functional, Canis lupus familiaris, Muscle tissue; outline: as §4
Canis familiaris [21] = experiment: Effective dose administered intravenously to elicit Antiarrhythmic efficacy in anesthetized dogs was reported. Value in parenthesis indicates no. of animals effective at that dose.; format: functional, Canis lupus familiaris, Heart
Outline: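 Dogs are anesthetized and the chest reopened. Stimulating and recording electrodes go on the myocardium. Reproducible PES-induced sustained VT or VF is confirmed first; SVT is ended by burst pacing and VF by DC countershock. Compound is given iv in 0.9% saline and inducibility retested. A dose counts as effective when SVT/VF cannot be reinduced in two of three animals.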

Canis familiaris [22] = organism: Canis familiaris; experiment: In vitro electrophysiological evaluation in canine cardiac Purkinje fibres reported as maximum percent change Vmax concentration range of 0.1-30 uM; Minimal (<IO%increase or a decrease in CT); format: functional; conditions: Canis lupus familiaris; Purkinje fiber; outline: as §2
Canis familiaris [23] = experiment: Left ventricular refractory period was determined by intraduodenal administration of two dosages of 10 mg/kg of (high dose) compound in anesthetized dogs. Value was reported for experiment 1; format: functional, Canis lupus familiaris, Cardiac ventricle; outline: as §3
Canis familiaris [24] = organism: Canis familiaris; experiment: In vitro electrophysiological evaluation in canine cardiac Purkinje fibres reported as % change for action potential duration at 0.1-10 uM concentration range; format: functional, Canis lupus familiaris, Purkinje fiber; outline: as §2
Canis familiaris [25] = experiment: Conduction time was determined by intraduodenal administration of two dosages of 10 mg/kg (high dose) of compound in anesthetized dogs. Value was reported for experiment 1; format: functional, Canis lupus familiaris; outline: as §1

## CCCCCCC[N+]12CCC(CC1)/C(=C/Cc1ccc(Cl)cc1)C2.[Br-]
Canis familiaris [1]
  HR: -9%
Canis familiaris [2]
  Vmax: < 10%
Canis familiaris [3]
  HR: -13%
Canis familiaris [4]
  Mean blood pressure: 5%
Canis familiaris [5]
  LV FRP: 16%
Canis familiaris [6]
  HR: 5%
Canis familiaris [7]
  Mean blood pressure: 15%
Canis familiaris [8]
  Vmax: < 10%
Canis familiaris [9]
  FRP: 21%
Canis familiaris [10]
  APD95: 50%
Canis familiaris [11]
  CT: <10%
Canis familiaris [12]
  APD95: 64%
Canis familiaris [13]
  CT: 0%
Canis familiaris [14]
  APD95: 64%
Canis familiaris [15]
  CT: 5%
Canis familiaris [16]
  LV FRP: 2%
Canis familiaris [17]
  Mean blood pressure: 42%
Canis familiaris [18]
  Vmax: < 10%
Canis familiaris [19]
  FRP: 30%
Canis familiaris [20]
  CT: <10%
Canis familiaris [21]
  Effective dose: 0.3 mg/kg
Canis familiaris [22]
  Vmax: < 10%
Canis familiaris [23]
  LV FRP: 15%
Canis familiaris [24]
  APD95: 40%
Canis familiaris [25]
  CT: -5%
